Compound activity as filed in PubChem BioAssay.
Cneo AK release: Cryptococcus neoformans lysis via adenylate kinase release; AID 651654; actives 0.2% (n = 360,000); lysis activity, % at 15 µM; C. neoformans lysis, adenylate kinase release luminescence, 4 h; normalised: neutral wells 0, clomiphene wells 100;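 active = mean lysis activity across replicates of at least 80%, whatever share of replicates individually reach that level; inactive = mean lysis activity below 80%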
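Schedule: static 4 h at 37 °C with compound, 1 h detection; system: C. neoformans cells; benchmarks: Clomiphene as positive control; buffer or medium: fresh YPD medium; measure: luminescence rise reflecting yeast cell lysis; measured by: luminescent adenylate kinase detection reagent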
Ecoli rRNA inh: inhibitors of bacterial rRNA selective over humanized ribosomes; actives 1.6% (n = 350,000); GFP signal change (wild-type ribosome), % (no concentration beside the values); E. coli WT GFP vs humanized-ribosome RFP mutants, fluorescence, 24 h; active compounds read low; DMSO median 0, no signal -100;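 active = significant combined selectivity score with lowered wild-type GFP, culture density cut under 30%, mutant RFP and density less affected; inactive = any of these conditions unmet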
ERAP1 HTS inh: ERAP1 (human) enzyme inhibition; actives 0.15% (n = 340,000); inhibition, % at 10.7 µM; AID 652197; recombinant ERAP1, Leu-AMC fluorescence, 60 min;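 active = mean replicate inhibition of at least 30%, or all replicates individually reaching that 30% level; inactive = mean below 30% and not every replicate reaching it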;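 also: 0% = neutral control wells and 100% = L-leucinethiol positive control wells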
Target sequence (Q9NZ08 whole entry, looked up): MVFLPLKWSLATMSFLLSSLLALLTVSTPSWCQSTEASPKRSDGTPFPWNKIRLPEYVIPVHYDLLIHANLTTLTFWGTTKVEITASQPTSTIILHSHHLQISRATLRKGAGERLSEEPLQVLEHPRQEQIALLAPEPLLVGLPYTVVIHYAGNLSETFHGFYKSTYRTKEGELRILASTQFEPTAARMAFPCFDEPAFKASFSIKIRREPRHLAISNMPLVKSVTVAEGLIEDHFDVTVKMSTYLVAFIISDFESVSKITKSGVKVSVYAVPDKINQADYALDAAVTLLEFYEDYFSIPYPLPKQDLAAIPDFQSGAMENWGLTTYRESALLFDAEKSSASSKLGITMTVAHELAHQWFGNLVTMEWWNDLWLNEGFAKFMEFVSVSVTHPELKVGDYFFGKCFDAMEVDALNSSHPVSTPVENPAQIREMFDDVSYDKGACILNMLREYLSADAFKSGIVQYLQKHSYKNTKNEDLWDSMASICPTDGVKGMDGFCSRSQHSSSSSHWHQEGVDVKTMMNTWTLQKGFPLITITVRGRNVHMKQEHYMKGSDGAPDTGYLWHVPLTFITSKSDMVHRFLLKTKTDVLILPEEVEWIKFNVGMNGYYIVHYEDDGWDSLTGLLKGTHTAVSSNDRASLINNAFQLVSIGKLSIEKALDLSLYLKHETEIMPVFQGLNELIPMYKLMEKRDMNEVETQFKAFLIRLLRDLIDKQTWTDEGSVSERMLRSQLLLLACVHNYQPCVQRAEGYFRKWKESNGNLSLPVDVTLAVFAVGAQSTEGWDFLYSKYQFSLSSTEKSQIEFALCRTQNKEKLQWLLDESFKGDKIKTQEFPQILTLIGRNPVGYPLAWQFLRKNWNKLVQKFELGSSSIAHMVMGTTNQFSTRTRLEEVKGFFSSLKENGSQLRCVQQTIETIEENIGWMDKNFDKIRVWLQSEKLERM
PGC1a acetyl inh: lowers PGC1a acetylation signal in U2OS cells | AlphaScreen anti-acetyl-lysine; with virally co-expressed GCN5 acetyltransferase | actives 0.17% (n = 350,000) | AID 651687 | inhibition, % at 15.6 µM;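 active = every replicate shows inhibition of at least 40%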;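 also: 0% = neutral control wells and 100% = positive control wells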
FGF22 binding-1: FGF22 (human) thermal shift binding; Q9HCT0; recombinant FGF22 thermal shift, SYPRO orange fluorescence; percent of sucrose octasulfate shift, DMSO zero; activity (Tm shift, normalised), % at 9.99 µM; actives 1.5% (n = 340,000); AID 651658;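 active = mean Tm shift, scaled 0 neutral to 100 positive control, at about 1.3% or above, every replicate too, limit read from the data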
HIV Env fusion: HIV envelope-mediated fusion inhibition. HeLa-JRFL Env/CEM21 cell fusion, luciferase. inhibition, % at 12.3 µM. actives 1.1% (n = 360,000);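 active = mean replicate inhibition score of at least 50 and every replicate individually at or above 50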;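 also: 0% = plate neutral controls and 100% = maraviroc near 300 nM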
FGF22 binding-2: FGF22 (human) binding in thermal shift. shares compounds with FGF22 binding-1. recombinant FGF22 thermal shift, SYPRO orange fluorescence. thermal shift activity, °C (ΔTm) at 38 µM. actives 2% (n = 1,000). AID 720646;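 active = fitted rise in melting shift crosses a set limit at or below the top valid dose tested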
TSA no protein: counter-screen for FGF22 binders: compound-only thermal shift, no protein; shares compounds with FGF22 binding-1; AID 743019; compound-only SYPRO orange thermal shift counter-screen; actives 2% (n = 1,000); AC50, µM (doses to about 38 µM);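 active = rising signal whose fitted curve reaches the 0.54 level within the top valid dose, showing a melting point, actives reach about 13 µM in these data; inactive = the rest, including activity in the opposite direction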; also: value is where the raw curve crosses a fixed level and not half-maximal
An asterisk follows results filed as active; i = inactive; . = not tested or not shown; ! = not active in a repeat. Sampled rows, rich in hits. Any-hit rate of the full collection: about 3.5%.

SMILES | Cneo AK release | Ecoli rRNA inh | ERAP1 HTS inh | PGC1a acetyl inh | FGF22 binding-1 | HIV Env fusion | others
O=C(NCCO)c1nsnc1NCCCl | . | 10.1 | 2.4 | 1.1 | 43.3* | 0.5
O=C(NCCCN1CC1)Nc1cccc2ccccc12 | . | 4.8 | 1.6 | . | -0.1 | 30.9
C[C@]12CCC(=O)C=C1CCC1C2CC[C@@]2(C)C1CC[C@@H]2O (some centres undefined) | -0.4 | -52.1 | -0.9 | 5.4 | -0.3 | .
CC(C)(O)C(=O)Nc1ccc([N+](=O)[O-])c(C(F)(F)F)c1 | -0.3 | 3.4 | -6.7 | 0.1 | -0.1 | .
C=CCN(CC=C)Cc1c[nH]c2ccccc12 | . | 13.6 | 1.5 | . | 0.5 | .
CN(C)Cc1c[nH]c2ccccc12 | -1.5 | 1.1 | 3.5 | -6.0 | 18.6* | . | FGF22 binding-2=0.045;TSA no protein=i
CCC(CO)(C(=O)OC1CC2CCC(C1)N2C)c1ccccc1 (centres undefined) | -5.0 | 21.1 | -1.6 | -6.7 | 0.3 | -12.7
Cc1nn(CCC#N)c2c1P(=S)(N1CCCC1)OC(c1ccc(F)cc1)=N2 (centres undefined) | 0.8 | . | . | 37.9 | . | .
COc1ccc(C2(c3cccc(O)c3OC)CCN(C(C)=O)CC2)cc1O | 0.8 | -4.9 | -2.3 | . | 0.1 | -1.0
C/C(=N\N1CCCCCC1)c1c(O)n(-c2ccc(Cl)cc2)c(=O)[nH]c1=O | 0.1 | 7.5 | 0.7 | . | 0.0 | 1.9
C[N+]1(C)[C@@H]2CC[C@H]1CC(OC(=O)[C@@H](CO)c1ccccc1)C2 (some centres undefined) | 16.1 | 10.8 | 27.5 | -15.8 | 0.1 | 13.0
NC(=O)c1c(Br)n(C2OC(CO)C(O)C2O)c2ncnc(N)c12 (centres undefined) | . | 9.7 | 4.7 | 1.5 | 0.1 | 70.7*
COC(=O)C1=C(c2ccc(-c3ccccc3)c(F)c2)C[C@@H]2CC[C@H]1N2C(=O)NCCOc1ccccc1 | 0.2 | 3.2 | -3.2 | -28.5 | 0.1 | -19.3
COC(=O)C1=C(c2ccc(F)cc2OCc2ccccc2)C[C@@H]2CC[C@H]1N2C(=O)NC1Cc2ccccc2C1 | -0.7 | 9.1 | -2.6 | -3.8 | 0.0 | 57.2*
COC(=O)[C@H]1[C@H](CO)[C@H]2Cn3c(ccc(C4=CCCC4)c3=O)[C@@H]1N2CC1CCCC1 | . | -0.5 | 1.2 | . | . | .
O=C1NC(=O)C(=Cc2ccc(-c3ccc(Cl)cc3)o2)C(=O)N1 | -3.9 | . | . | 5.1 | . | .
COC(=O)[C@H]1N[C@H]2c3ccc(C4=CCCC4)c(=O)n3C[C@H]2[C@@H]1CO | -3.3 | 2.1 | 0.8 | . | 0.0 | .
COCCNC(=O)N1[C@H]2CC[C@@H]1C(C(=O)OC)=C(c1ccc(-c3ccccc3)c(F)c1)C2 | -0.2 | -34.4 | -1.1 | . | 0.8 | 57.4*
Cc1cc(OC(=O)N(C)C)nc(-c2ccc(C)c(Cl)c2)n1 | 1.1 | . | . | 5.1 | -0.1 | 9.4
Cc1cccc(NC(=O)CSc2nnc([C@@H](N)Cc3c[nH]c4ccccc34)o2)c1C | -6.9 | . | . | -1.4 | . | 55.2*
CC=Cc1ccc2n(c1=O)C[C@H]1[C@H](CO)[C@@H](C(=O)N(C)C)N[C@@H]21 (mixture of isomers) | 38.6 | 5.6 | 4.4 | -4.9 | 1.7* | . | FGF22 binding-2=0.031;TSA no protein=i
N#Cc1c(Br)n(C2OC(CO)C(O)C2O)c2ncnc(N)c12 (centres undefined) | . | 4.3 | 1.4 | 20.9 | -0.1 | -1.1
Cc1nnc(SCc2nc3ccccc3c(=O)n2-c2ccccc2Cl)n1N | -1.3 | . | . | 3.0 | . | 119.1*
CC1([N+](=O)[O-])COP(=O)(NC2CC2)OC1 (centres undefined) | . | 11.5 | -1.3 | . | 46.4* | 4.7 | TSA no protein=i
Cc1cc(OCC(=O)NC(Cc2ccc(Cl)cc2)C(=O)O)c2c3c(c(=O)oc2c1)CCC3 (centres undefined) | 0.0 | -25.1 | 4.5 | 12.0 | 1.7* | . | FGF22 binding-2=-0.155;TSA no protein=i
SMILES | Cneo AK release | Ecoli rRNA inh | ERAP1 HTS inh | PGC1a acetyl inh | FGF22 binding-1 | HIV Env fusion | others
CCCCC(=O)N/N=C/c1c(O)n(Cc2ccc(F)cc2)c(=O)[nH]c1=O | . | -26.6* | . | . | -0.1 | 10.6
CCCCCP(=O)(O)c1ccccc1 | 4.9 | . | . | . | . | -3.8
C/C(=N\NC(=O)c1ccccc1)c1c(O)n(C2CCCCC2)c(=O)[nH]c1=O | -1.4 | 2.8 | -2.3 | 8.7 | 0.1 | -2.0
O=c1c2ccccc2nc(/C=C\c2ccccc2[N+](=O)[O-])n1-c1ccccc1O | -5.2 | -28.8* | 8.6 | -13.5 | 0.0 | 10.6
O=C(COC(=O)c1cccc(O)c1)Nc1ccc(Cl)cc1C(=O)c1ccccc1 | . | -23.4* | 2.5 | . | 52.5* | 1.2
NC(=O)c1cn(C2OC(CO)C(O)C2O)c2ncnc(N)c12 (centres undefined) | 0.2 | 8.7 | 4.8 | 92.6*! | -0.2 | 89.5*
COc1ccc2nc3oc(C(=O)N4CCC5(CC4)OCCO5)cc3cc2c1 | . | -12.7 | 0.2 | . | 43.6* | -2.9
CCOc1cc(CNCCc2c[nH]c3ccccc23)cc(Cl)c1OC | . | . | 2.3 | -10.4 | 0.6 | 68.0*
CN(C)C(=O)Oc1ccc2ccccc2c1Cl | 0.1 | . | . | 4.6 | . | -237.8
C[C@]12CCC(=O)C=C1CC[C@@H]1C2[C@H](O)C[C@]2(C)C(=O)CCC12 (some centres undefined) | 0.6 | -25.7* | -3.4 | -2.7 | -0.2 | 11.1
COc1cc2c(c(OC)c1)C(=O)OC(C)CCCC(=O)CCCCC2 (centres undefined) | -0.1 | 5.0 | 0.0 | -10.8 | 0.0 | 22.5
Cc1ccc(-n2c(O)c(/C=N/N3CCCCC3c3cccnc3)c(=O)[nH]c2=S)cc1 (centres undefined) | . | 8.0 | -0.4 | . | 43.5* | 7.2
CC(O)(CS(=O)(=O)c1ccccc1)C(=O)Nc1cccc(C(F)(F)F)c1 (centres undefined) | 0.7 | . | . | -2.3 | . | 44.4
Cc1ccccc1-[n+]1c(-c2ccccc2)cc(-c2ccccc2)cc1-c1ccccc1 | -3.5 | -55.2 | -3.9 | -32.0 | 0.3 | 67.8*
